For 5 compounds, inhibition results are on record in ChEMBL document CHEMBL5390275, “Molecular Graph-Based Deep Learning Algorithm Facilitates an Imaging-Based Strategy for Rapid Discovery of Small Molecules Modulating Biomolecular Condensates” (J Med Chem, 2023).

The test system of assay [1] is DLD-1. The experiment in a line: Inhibition of sodium arsenite induced stress granule formation in human DLD-1 cells at 10 uM incubated for 24 hrs followed by sodium arsenite stimulation for 1 hr by G3BP1 staining based immunostaining analysis. It counts as functional, cell-based. In outline:
(§1)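 DLD1 cells on glass-bottom plates treated with compound at 10uM for 24 h, then 250uM sodium arsenite for 1 h; DMSO control. Fixed in 4% PFA 10 min RT, permeabilized, blocked (5% BSA, 0.1% Triton X-100), stained with anti-G3BP1 and anti-NPM1 (1:100, 1 h RT), secondaries 1:1000 30 min, DAPI; spinning-disc confocal max-projection images analysed.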

Assay [2] has as its system U2OS. The experiment in a line: Inhibition of doxycycline induced TDP-43 2KQ mutant anisosomes formation in human U2OS cells expressing TDP-43 2KQ mutant anisosomes at 10 uM incubated for 24 hrs by fluorescence imaging analysis. It counts as cell-based. The procedure, abridged:
(§2)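 Stable lentivirally transduced DLD1 (single-cell clones sorted by fluorescence) or U2OS lines expressing inducible TDP-43 anisosomes; plated 4000 cells/well, overnight, then compound 24 h; cells fixed, fluorescent anisosomes imaged on ImageExpress HTai and anisosome number per cell quantified.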

For assay [3], the target named is TAR DNA-binding protein 43 (Homo sapiens) (UniProt Q13148). The assay is described as follows: Inhibition of human TDP-43 in human SH-SY5Y cells assessed a splicing changes in normal STMN2 mRNA at 10 uM incubated for 24 hrs by qPCR analysis. Type of assay: cell-based. In outline:
(§3)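 SH-SY5Y neuron-like cells (DMEM/F12, 10% FBS) given compound at 10uM final for 24 h; total RNA then harvested and normal and cryptic spliced STMN2 mRNA quantified by real-time PCR.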

The subject of assay [4] is DLD-1. The assay is described as follows: Inhibition of doxycycline induced TDP-43 2KQ mutant anisosomes formation in human DLD-1 cells expressing TDP-43 2KQ mutant anisosomes at 10 uM incubated for 24 hrs by fluorescence imaging analysis. Type of assay: cell-based. The procedure, abridged:
as §2

Assay [5] relates to SH-SY5Y. The assay is described as follows: Inhibition of TDP-43 2KQ mutant in human SH-SY5Y cells assessed a splicing changes in cryptic STMN2 mRNA at 10 uM incubated for 24 hrs by qPCR analysis. It counts as cell-based. In outline: as §3
A general note: Quantitative PCR measures a nucleic acid by following its amplification.

In assay [6] the test system is TAR DNA-binding protein 43 (Homo sapiens), Q13148 [K181E]. The experiment in a line: Inhibition of doxycycline induced TDP-43 K181E mutant anisosomes formation in human U2OS cells expressing ALS-causing TDP-43 K181E mutant anisosomes assessed as change in TDP-43 droplets morphology at 1 to 10 uM incubated for 24 hrs by fluorescence imaging analysis. It counts as cell-based. The conditions noted are these: dose 1-10 µM. In outline:
(§4)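 U2OS cells stably expressing inducible TDP-43 K181E or NCOR2 anisosomes, treated with compound for 24 h (10uM, or a concentration series), then fixed and imaged; fraction of demixing cells quantified from fluorescent images.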

Assay [7] has as its target Nuclear receptor corepressor 2 (Homo sapiens) (UniProt Q9Y618). The assay is described as follows: Inhibition of doxycycline induced NCOR2 anisosomes formation in human U2OS cells expressing ALS-causing NCOR2 anisosomes assessed as change in NCOR2 droplets morphology at 10 uM incubated for 24 hrs by fluorescence imaging analysis. Type of assay: cell-based. In outline:
as §4

Assay [8] relates to DLD-1. The experiment in a line: Inhibition of sodium arsenite stimulated human DLD-1 cells assessed as change in nucleolus morphology at 10 uM incubated for 24 hrs followed by sodium arsenite stimulation for 1 hr by NPM1 staining based immunostaining analysis. Type of assay: functional, cell-based. The procedure, abridged:
as §1

Each structure is given as a SMILES string. Activity calls are given as the source filed them. The rule behind the calls is not given here.

TAR DNA-binding protein 43 (Homo sapiens), sequence (Q13148 whole entry, canonical isoform): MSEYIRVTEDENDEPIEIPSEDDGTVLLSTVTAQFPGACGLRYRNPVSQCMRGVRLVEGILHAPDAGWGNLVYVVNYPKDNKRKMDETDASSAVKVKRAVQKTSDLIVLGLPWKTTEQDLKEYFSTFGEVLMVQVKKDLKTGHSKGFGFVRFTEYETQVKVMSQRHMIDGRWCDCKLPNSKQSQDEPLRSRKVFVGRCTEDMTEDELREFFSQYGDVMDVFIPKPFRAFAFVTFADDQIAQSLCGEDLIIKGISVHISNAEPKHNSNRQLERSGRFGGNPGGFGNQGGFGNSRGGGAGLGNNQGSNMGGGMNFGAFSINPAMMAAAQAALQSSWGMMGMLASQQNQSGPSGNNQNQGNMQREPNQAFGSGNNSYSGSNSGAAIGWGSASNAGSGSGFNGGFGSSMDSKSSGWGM
Nuclear receptor corepressor 2 (Homo sapiens), sequence (Q9Y618 whole entry): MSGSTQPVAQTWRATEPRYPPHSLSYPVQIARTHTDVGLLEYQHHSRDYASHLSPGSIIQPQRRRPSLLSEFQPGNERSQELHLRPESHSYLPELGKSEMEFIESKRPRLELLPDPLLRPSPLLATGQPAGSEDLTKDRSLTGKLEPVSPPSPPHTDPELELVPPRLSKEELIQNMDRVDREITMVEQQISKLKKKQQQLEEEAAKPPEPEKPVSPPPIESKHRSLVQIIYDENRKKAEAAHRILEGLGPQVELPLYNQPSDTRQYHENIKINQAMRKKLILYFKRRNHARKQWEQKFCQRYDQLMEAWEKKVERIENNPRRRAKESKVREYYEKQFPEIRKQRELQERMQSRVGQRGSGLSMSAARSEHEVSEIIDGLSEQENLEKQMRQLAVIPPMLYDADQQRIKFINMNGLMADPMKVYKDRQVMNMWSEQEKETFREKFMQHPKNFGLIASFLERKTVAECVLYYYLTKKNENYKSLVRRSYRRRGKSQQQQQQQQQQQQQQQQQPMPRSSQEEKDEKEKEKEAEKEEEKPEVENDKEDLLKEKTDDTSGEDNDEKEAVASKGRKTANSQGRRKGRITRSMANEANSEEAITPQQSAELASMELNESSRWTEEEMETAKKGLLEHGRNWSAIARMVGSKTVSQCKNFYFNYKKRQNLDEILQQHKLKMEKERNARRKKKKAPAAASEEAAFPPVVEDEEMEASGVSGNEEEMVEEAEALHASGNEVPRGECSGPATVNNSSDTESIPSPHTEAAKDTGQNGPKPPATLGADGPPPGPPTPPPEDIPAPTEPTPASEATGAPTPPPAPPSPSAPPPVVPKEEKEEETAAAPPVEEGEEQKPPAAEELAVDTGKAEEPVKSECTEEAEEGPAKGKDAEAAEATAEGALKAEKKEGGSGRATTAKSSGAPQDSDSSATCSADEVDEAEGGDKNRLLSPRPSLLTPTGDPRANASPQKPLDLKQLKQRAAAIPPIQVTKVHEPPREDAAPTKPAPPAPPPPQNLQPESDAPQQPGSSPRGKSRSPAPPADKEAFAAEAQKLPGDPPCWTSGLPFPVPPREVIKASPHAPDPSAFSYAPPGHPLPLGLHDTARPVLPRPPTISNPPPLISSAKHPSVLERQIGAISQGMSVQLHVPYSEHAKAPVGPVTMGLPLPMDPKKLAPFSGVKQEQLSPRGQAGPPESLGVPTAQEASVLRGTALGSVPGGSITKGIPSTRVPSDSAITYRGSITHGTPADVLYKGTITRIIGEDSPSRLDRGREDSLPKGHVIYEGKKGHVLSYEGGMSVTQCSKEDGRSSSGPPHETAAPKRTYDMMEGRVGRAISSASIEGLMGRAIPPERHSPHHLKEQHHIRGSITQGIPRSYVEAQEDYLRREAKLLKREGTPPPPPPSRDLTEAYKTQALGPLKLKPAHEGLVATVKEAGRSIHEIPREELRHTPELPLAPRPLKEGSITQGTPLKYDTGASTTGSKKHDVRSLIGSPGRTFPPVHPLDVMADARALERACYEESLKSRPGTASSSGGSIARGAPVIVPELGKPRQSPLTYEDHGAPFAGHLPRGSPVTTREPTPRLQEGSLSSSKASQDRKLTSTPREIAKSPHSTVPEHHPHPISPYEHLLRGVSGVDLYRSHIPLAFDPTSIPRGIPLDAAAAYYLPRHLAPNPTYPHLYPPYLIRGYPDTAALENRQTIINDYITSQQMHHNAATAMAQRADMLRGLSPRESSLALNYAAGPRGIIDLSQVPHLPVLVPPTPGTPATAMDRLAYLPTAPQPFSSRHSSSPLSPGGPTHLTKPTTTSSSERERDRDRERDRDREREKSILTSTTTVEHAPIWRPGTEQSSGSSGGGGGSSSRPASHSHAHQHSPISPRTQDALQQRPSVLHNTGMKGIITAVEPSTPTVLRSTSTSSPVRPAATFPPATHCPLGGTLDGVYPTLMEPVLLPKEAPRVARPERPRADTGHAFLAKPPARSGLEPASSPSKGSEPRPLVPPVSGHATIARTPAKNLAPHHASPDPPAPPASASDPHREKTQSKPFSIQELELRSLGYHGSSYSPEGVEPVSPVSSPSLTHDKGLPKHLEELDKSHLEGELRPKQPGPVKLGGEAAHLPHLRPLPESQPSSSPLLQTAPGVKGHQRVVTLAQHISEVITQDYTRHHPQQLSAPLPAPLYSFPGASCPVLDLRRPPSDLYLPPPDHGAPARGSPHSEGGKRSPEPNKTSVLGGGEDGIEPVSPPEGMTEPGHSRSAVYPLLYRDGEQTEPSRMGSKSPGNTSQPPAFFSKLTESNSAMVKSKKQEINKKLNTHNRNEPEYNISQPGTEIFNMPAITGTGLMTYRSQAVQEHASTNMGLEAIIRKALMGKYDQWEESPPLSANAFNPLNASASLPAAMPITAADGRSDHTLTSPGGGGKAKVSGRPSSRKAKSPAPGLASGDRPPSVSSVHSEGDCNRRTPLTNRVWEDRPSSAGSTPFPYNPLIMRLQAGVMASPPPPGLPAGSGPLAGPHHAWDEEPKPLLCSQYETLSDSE
TAR DNA-binding protein 43 (Homo sapiens), Q13148 [K181E], sequence (Q13148 whole entry K181E): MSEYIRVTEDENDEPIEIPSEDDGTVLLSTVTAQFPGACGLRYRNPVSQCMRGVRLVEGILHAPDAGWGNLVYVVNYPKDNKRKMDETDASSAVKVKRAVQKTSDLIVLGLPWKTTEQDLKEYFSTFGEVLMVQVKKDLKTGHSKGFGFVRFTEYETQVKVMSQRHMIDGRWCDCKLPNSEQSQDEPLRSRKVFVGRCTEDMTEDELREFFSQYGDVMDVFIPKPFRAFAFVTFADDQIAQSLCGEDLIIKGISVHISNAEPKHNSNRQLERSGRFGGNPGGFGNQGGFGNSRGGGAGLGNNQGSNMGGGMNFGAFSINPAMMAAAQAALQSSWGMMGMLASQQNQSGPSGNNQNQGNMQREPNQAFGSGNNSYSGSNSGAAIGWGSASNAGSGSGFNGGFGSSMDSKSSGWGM

For the compound `Cc1ccc(CCNc2ncnc3onc(C)c23)cc1`, the inhibition result in assay [1], in assay [2], in assay [3] and in assay [4] was “inactive” each time. For the same compound, the inhibition entry in assay [5] was “Active”.
`COc1ccc(S(=O)(=O)NCC(c2ccco2)S(=O)(=O)c2cccs2)cc1F` (centres undefined): the inhibition result in assay [1] and in assay [3] was “inactive” throughout.
As for `COc1ccc(NC(=O)Cn2c(SCc3ccc(F)cc3)nc3cccnc32)cc1OC`, the inhibition entry in assay [1], in assay [6] and in assay [3] was “inactive” throughout. For the same compound, the inhibition result in assay [7] is “Active”.
Turning to `C=C1C(=O)O[C@H]2C3=C(C)CCC[C@]3(C)C(=O)C[C@@H]12`, the inhibition entry in assay [8], in assay [1], in assay [6], in assay [2], in assay [7] and in assay [4] was “Active” each time. In addition, in assay [3], the inhibition result was “inactive”.
On to `COc1ccc2[nH]c(=O)c3c(c2c1)OC(C)(C)C=C3`, for which the inhibition entry in assay [1], in assay [3] and in assay [7] was “inactive” in each case. Moreover, in assay [6], the inhibition entry was “Dose-Dependent Effect”. Moreover, the inhibition result in assay [2] and in assay [4] was “Active” in each case.
